Consider seven compounds from ChEMBL document CHEMBL1159327, “(+)-7S-Hydroxyxestospongin A from the marine sponge Xestospongia sp. and absolute configuration of (+)-xestospongin D” (2002).

Values after ≈ are worked out from the molar mass of the structure shown. Active and inactive are the calls of the source.

In assay [1] the test system is Candida albicans. The assay is described as follows: Antimicrobial activity against fluconazole-resistant Candida albicans ATCC 14503 after 16 to 18 hrs by microbroth dilution assay. It is filed as functional. Summed up: (§1)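 Broth microdilution susceptibility testing, adapted with minor changes from a published method, incubated at 37 °C for 16–18 h; read-out is the minimum inhibitory concentration. C. krusei and C. glabrata strains came from the University of Texas Medical Center. C. albicans UCD FR1 was raised in-house by repeated passage through Sabouraud medium containing inhibitory fluconazole concentrations.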
In general terms: In broth dilution the organism is exposed to a series of concentrations in liquid medium.

The test system of assay [2] is Candida albicans. The assay is described as follows: Antimicrobial activity against Candida albicans UCD FRI after 16 to 18 hrs by microbroth dilution assay. It is filed as functional. Summed up: as §1
Assay [3] concerns Nakaseomyces glabratus. The experiment in a line: Antimicrobial activity against Candida glabrata after 16 to 18 hrs by microbroth dilution assay. It is filed as functional. The procedure, abridged:
as §1

Assay [4] relates to Pichia kudriavzevii. The experiment in a line: Antimicrobial activity against Candida krusei after 16 to 18 hrs by microbroth dilution assay. It is filed as functional. Summed up:
as §1

The species entered for another assay is Oryctolagus cuniculus. The assay is described as follows: Inhibition of IP3-sensitive Ca2+ channel activity in endoplasmic reticulum of rabbit cerebellum assessed as Ca2+ release. It is filed as tissue-based.
For assay [5], the system named is Candida albicans. The experiment in a line: Antimicrobial activity against fluconazole-resistant Candida albicans ATCC 14503 up to 300 ug/disk by disk diffusion method. It is filed as functional, organism-based. Background: Agar diffusion results depend on both activity and mobility in agar.
Assay [6] concerns Candida albicans. The assay is described as follows: Antimicrobial activity against Candida albicans UCD FRI up to 300 ug/disk by disk diffusion method. It is filed as functional, organism-based. Summed up: (§2)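 Disk diffusion antifungal test, up to 300 μg/disk, read as a zone of inhibition. C. glabrata and C. krusei were clinical strains from the University of Texas Medical Center. C. albicans UCD FR1 was raised in-house by repeated passage through Sabouraud medium containing inhibitory concentrations of fluconazole.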

Assay [7] has as its system Nakaseomyces glabratus. The assay is described as follows: Antimicrobial activity against Candida glabrata up to 300 ug/disk by disk diffusion method. It is filed as functional, organism-based. Summed up:
as §2

The test system of assay [8] is Pichia kudriavzevii. The experiment in a line: Antimicrobial activity against Candida krusei up to 300 ug/disk by disk diffusion method. It is filed as functional, organism-based. The procedure, abridged:
as §2

On to `O[C@]12CCCCCC[C@@H]3CCN4CCC[C@H](CCCCCC[C@@H]5CCN(CCC1)[C@H]2O5)[C@@H]4O3` [(+)-DEMETHYLXESTOSPONGIN B], for which the minimum inhibitory concentration (MIC) (commonly the smallest concentration in the dilution series that meets the test's criterion for growth inhibition) worked out at 100 µg/mL (≈ 216 µM) with Candida albicans [1], 30 µg/mL (≈ 64.8 µM) in the assay on Candida albicans [2], 30 µg/mL (≈ 64.8 µM) in the assay on Nakaseomyces glabratus [3] and 30 µg/mL (≈ 64.8 µM) against Pichia kudriavzevii [4].
On to `C[C@@H]1[C@H](O)[C@@H](C)/C=C/C=C/C=C/C=C/C=C/C=C/C=C/[C@H](O[C@@H]2O[C@H](C)[C@@H](O)[C@H](N)[C@@H]2O)C[C@@H]2O[C@](O)(C[C@@H](O)C[C@@H](O)[C@H](O)CC[C@@H](O)C[C@@H](O)CC(=O)O[C@H]1C)C[C@H](O)[C@H]2C(=O)O` [AMPHOTERICIN B], for which the MIC against Candida albicans [1] is 0.3 µg/mL (≈ 0.325 µM); against Candida albicans [2], 1 µg/mL (≈ 1.08 µM); in the assay on Nakaseomyces glabratus [3] it was 1 µg/mL (≈ 1.08 µM).
On to `O[C@]12CCCCCC[C@@H]3CCN4CCC[C@@H](CCCCCC[C@@H]5CCN(CCC1)[C@H]2O5)[C@@H]4O3`, for which the MIC with Candida albicans [1], with Candida albicans [2], with Nakaseomyces glabratus [3] and against Pichia kudriavzevii [4] was 100 µg/mL (≈ 216 µM) in each case. Moreover, the ED50 in the assay listed under Oryctolagus cuniculus amounted to 800 nM.
In the case of `O[C@H]1C[C@H]2CCCCCC[C@@H]3CCN4CCC[C@@H](CCCCCC[C@@H]5CCN(C1)[C@H]2O5)[C@@H]4O3`, the result in the assay with Candida albicans [5], in the assay with Candida albicans [6], with Nakaseomyces glabratus [7] and in the assay on Pichia kudriavzevii [8] was inactive. Also, in the assay filed under Oryctolagus cuniculus, the ED50 amounted to 6400 nM.
Consider `C1CCC[C@@H]2CCCN3CC[C@@H](CCCCCC[C@@H]4CCCN5CC[C@@H](CC1)O[C@@H]45)O[C@@H]23`, for which the minimal inhibitory concentration (MIC) with Candida albicans [1], against Candida albicans [2], against Nakaseomyces glabratus [3] and against Pichia kudriavzevii [4] was 100 µg/mL (≈ 224 µM) each time.
In the case of `C1CCC[C@H]2CCCN3CC[C@@H](CCCCCC[C@@H]4CCCN5CC[C@@H](CC1)O[C@@H]45)O[C@@H]23`, the MIC was 100 µg/mL (≈ 224 µM) in the assay on Candida albicans [1], 100 µg/mL (≈ 224 µM) against Candida albicans [2], 30 µg/mL (≈ 67.2 µM) with Nakaseomyces glabratus [3] and 30 µg/mL (≈ 67.2 µM) against Pichia kudriavzevii [4]. In addition, in the assay listed under Oryctolagus cuniculus, the ED50 is 300 nM.
As to `OC(Cn1cncn1)(Cn1cncn1)c1ccc(F)cc1F` [FLUCONAZOLE], the MIC against Candida albicans [1] came out at 1 µg/mL (≈ 3.27 µM); in the assay on Candida albicans [2], 100 µg/mL (≈ 327 µM); against Nakaseomyces glabratus [3], 100 µg/mL (≈ 327 µM); in the assay on Pichia kudriavzevii [4], 100 µg/mL (≈ 327 µM).
